Reference: ChEMBL document CHEMBL1124186, “Synthesis and evaluation of tylosin-related macrolides modified at the aldehyde function: a new series of orally effective antibiotics” (1988)
Values after ≈ are worked out from the molar mass of the structure shown. Values belong to the compound of their own block, whether it stands above or below them.

How the values were obtained:
Streptococcus pneumoniae [1] = assay: In vitro antimicrobial activity against Streptococcus pneumoniae; format: functional
Streptococcus pyogenes [2] = assay: In vivo effective dose against experimental infections in rodent caused by Streptococcus pyogenes C203 when administered orally; format: functional; settings: po
Haemophilus influenzae [3] = assay: In vitro antimicrobial activity against Haemophilus influenzae.; format: functional
Streptococcus pyogenes [4] = assay: Activity against Streptococcus pyogenes C203 when administered sc; format: functional
Summary of the method: (§1)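 Mouse protection test: infected mice were dosed twice, at 1 and 5 h postinfection, either subcutaneously or orally. […] The result is expressed as ED50 in mg/kg × 2.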

Streptococcus pyogenes [5] = assay: In vitro antimicrobial activity against Streptococcus pyogenes C203; format: functional
Staphylococcus aureus [6] = assay: In vitro antimicrobial activity against Staphylococcus aureus X1; format: functional
[7] = system: Staphylococcus epidermidis; assay: In vitro antimicrobial activity against Staphylococcus epidermidis EPI1; format: functional
Streptococcus pyogenes [8] = assay: Anti microbial activity against Streptococcus pyogenes; format: functional
Streptococcus pyogenes [9] = assay: In vivo effective dose against experimental infections in rodent caused by Streptococcus pyogenes C203 when administered sc; format: functional
Streptococcus pyogenes [10] = assay: Activity against Streptococcus pyogenes C203 when administered orally; format: functional; settings: po; summary of the method: as §1
Rattus norvegicus [11] = assay: Peripheral plasma levels in rats after oral administration of 100 mg/kg dose for 0.25 hr; format: functional, organism-based; set-up: dose 100 mg/kg
Summary of the method: (§2)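 Rats received 100 mg/kg orally and were sampled for peripheral plasma. Concentrations were measured by Micrococcus luteus agar-diffusion microbiological assay in Antibiotic Medium 1, with zone sizes converted using the standard curve for the appropriate compound. Each value is the average of three rats per time point.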

Haemophilus influenzae [12] = assay: In vitro antimicrobial activity against aerobic bacteria Haemophilus influenzae MX366,; format: functional
Streptococcus [13] = assay: In vitro antimicrobial activity against aerobic bacteria Streptococcus D 2041; format: functional
Streptococcus viridans = assay: In vitro antimicrobial activity against aerobic bacteria Streptococcus viridans 9943; format: functional
Staphylococcus aureus [14] = assay: In vitro antimicrobial activity against aerobic bacteria Staphylococcus aureus 513E; format: functional
Streptococcus [15] = assay: In vitro antimicrobial activity against aerobic bacteria Streptococcus C 24; format: functional
Staphylococcus aureus [16] = assay: In vitro antimicrobial activity against aerobic bacteria Staphylococcus aureus X400; format: functional
[17] = system: Staphylococcus epidermidis; assay: In vitro antimicrobial activity against aerobic bacteria Streptococcus epi 270; format: functional
Mus musculus [18] = assay: Peripheral plasma levels in mice after oral administration of 50 mg/kg dose for 0.25 hr; format: functional, organism-based; set-up: dose 50 mg/kg
Summary of the method: (§3)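 Mice were given the compound orally and sampled for peripheral plasma at each time point. Plasma was assayed microbiologically against Micrococcus luteus seeded in Antibiotic Medium 1. Inhibition zone sizes were read, and concentrations were calculated from each compound's own standard curve. Each value is the mean of five mice per time point.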

Streptococcus [19] = assay: In vitro antimicrobial activity against aerobic bacteria Streptococcus G Kruder; format: functional; settings: Streptococcus; read-out: MIC
Streptococcus [20] = assay: In vitro antimicrobial activity against aerobic bacteria Streptococcus D 8043; format: functional
Mus musculus [21] = assay: Peripheral plasma levels in mice after oral administration of 50 mg/kg dose for 1 hr; format: functional, organism-based; set-up: dose 50 mg/kg; summary of the method: as §3
Rattus norvegicus [22] = assay: Peripheral plasma levels in rats after oral administration of 100 mg/kg dose for 1 hr; format: functional, organism-based; set-up: dose 100 mg/kg; summary of the method: as §2
Streptococcus sanguinis = assay: In vitro antimicrobial activity against aerobic bacteria Streptococcus sanguis MX132; format: functional
Rattus norvegicus [23] = assay: Peripheral plasma levels in rats after oral administration of 100 mg/kg dose for 4 hr; format: functional, organism-based; set-up: dose 100 mg/kg; summary of the method: as §2
Enterococcus faecium = assay: In vitro antimicrobial activity against Streptococcus faecium X66; format: functional, streptococcus fae-cium
Rattus norvegicus [24] = assay: Peripheral plasma levels in rats after oral administration of 100 mg/kg dose for 2 hr; format: functional, organism-based; set-up: dose 100 mg/kg; summary of the method: as §2
[25] = system: Staphylococcus epidermidis; assay: In vitro antimicrobial activity against aerobic bacteria Streptococcus epi 222; format: functional
Rattus norvegicus [26] = assay: Peripheral plasma levels in rats after oral administration of 100 mg/kg dose for 0.5 hr; format: functional, organism-based; set-up: dose 100 mg/kg; summary of the method: as §2
Mus musculus [27] = assay: Peripheral plasma levels in mice after oral administration of 100 mg/kg dose for 0.5 hr; format: functional, organism-based; set-up: dose 100 mg/kg; summary of the method: as §3
Staphylococcus aureus [28] = assay: In vitro antimicrobial activity against aerobic bacteria Staphylococcus aureus V140,; format: functional
Streptococcus [29] = assay: In vitro antimicrobial activity against aerobic bacteria Streptococcus B 8; format: functional
Mus musculus [30] = assay: Peripheral plasma levels in mice after oral administration of 100 mg/kg dose for 2 hr; format: functional, organism-based; set-up: dose 100 mg/kg; summary of the method: as §3
Streptococcus [31] = assay: In vitro antimicrobial activity against aerobic bacteria Streptococcus B 14; format: functional
Mus musculus [32] = assay: Peripheral plasma levels in mice after oral administration of 100 mg/kg dose for 0.25 hr; format: functional, organism-based; set-up: dose 100 mg/kg; summary of the method: as §3
Staphylococcus aureus [33] = assay: In vitro antimicrobial activity against aerobic bacteria Staphylococcus aureus V135; format: functional
Mus musculus [34] = assay: Peripheral plasma levels in mice after oral administration of 50 mg/kg dose for 2 hr; format: functional, organism-based; set-up: dose 50 mg/kg; summary of the method: as §3
Streptococcus pneumoniae [35] = assay: In vitro antimicrobial activity against aerobic bacteria Streptococcus pneumoniae B1-438; format: functional, streptococcus pneum
Mus musculus [36] = assay: Peripheral plasma levels in mice after oral administration of 100 mg/kg dose for 1 hr; format: functional, organism-based; set-up: dose 100 mg/kg; summary of the method: as §3
Haemophilus influenzae [37] = assay: In vitro antimicrobial activity against aerobic bacteria Haemophilus influenzae 76; format: functional
Mus musculus [38] = assay: Peripheral plasma levels in mice after oral administration of 50 mg/kg dose for 0.5 hr; format: functional, organism-based; set-up: dose 50 mg/kg; summary of the method: as §3
Staphylococcus aureus [39] = assay: In vitro antimicrobial activity against aerobic bacteria Staphylococcus aureus V41; format: functional
Streptococcus pyogenes [40] = assay: In vivo effective dose xperimental infections in rodent caused by Streptococcus pyogenes C203 when administered sc; format: functional
Streptococcus [41] = assay: In vitro antimicrobial activity against aerobic bacteria Streptococcus B 5; format: functional
Mus musculus [42] = assay: Peripheral plasma levels in mice after oral administration of 100 mg/kg dose for 4 hr; format: functional, organism-based; set-up: dose 100 mg/kg; summary of the method: as §3
Streptococcus [43] = assay: In vitro antimicrobial activity against aerobic bacteria Streptococcus D 9960; format: functional

MIC (Streptococcus pneumoniae [1]): 32 µg/mL (≈ 36 µM)
MIC (Haemophilus influenzae [3]): 128 µg/mL (≈ 144 µM)
MIC (Streptococcus pyogenes [5]): 1 µg/mL (≈ 1.13 µM)
MIC (Staphylococcus aureus [6]): 0.5 µg/mL (≈ 0.563 µM)
MIC [7]: 1 µg/mL (≈ 1.13 µM)
MIC (Streptococcus pyogenes [8]): 1 µg/mL (≈ 1.13 µM)
SMILES: CC[C@H]1OC(=O)C[C@@H](O)[C@H](C)[C@@H](O[C@@H]2O[C@H](C)[C@@H](O[C@H]3C[C@@](C)(O)[C@@H](O)[C@H](C)O3)[C@H](N(C)C)[C@H]2O)[C@@H](C)C[C@@H](C)C(=O)/C=C/C(C)=C/[C@@H]1CO[C@@H]1O[C@H](C)[C@@H](O)[C@@H](OC)[C@H]1OC [DEFORMYLTYLOSIN]
ED50 (Streptococcus pyogenes [2]): 12 mg/kg
ED50 (Streptococcus pyogenes [4]): 2 mg/kg
ED50 (Streptococcus pyogenes [9]): 2 mg/kg
ED50 (Streptococcus pyogenes [10]): 12 mg/kg

MIC (Haemophilus influenzae [12]): 128 µg/mL (≈ 129 µM)
MIC (Streptococcus [13]): > 128 µg/mL
MIC (Streptococcus viridans): > 128 µg/mL
MIC (Staphylococcus aureus [14]): 1 µg/mL (≈ 1.01 µM)
MIC (Streptococcus [15]): 1 µg/mL (≈ 1.01 µM)
MIC (Staphylococcus aureus [16]): 2 µg/mL (≈ 2.01 µM)
MIC [17]: > 128 µg/mL
MIC (Streptococcus [19]): > 128 µg/mL
MIC (Streptococcus [20]): 128 µg/mL (≈ 129 µM)
MIC (Streptococcus sanguinis): 8 µg/mL (≈ 8.05 µM)
MIC (Haemophilus influenzae [3]): > 128 µg/mL
MIC (Enterococcus faecium): 128 µg/mL (≈ 129 µM)
MIC [25]: 1 µg/mL (≈ 1.01 µM)
MIC (Staphylococcus aureus [28]): 2 µg/mL (≈ 2.01 µM)
MIC (Streptococcus [29]): 128 µg/mL (≈ 129 µM)
MIC (Streptococcus pyogenes [5]): 2 µg/mL (≈ 2.01 µM)
MIC (Streptococcus [31]): 128 µg/mL (≈ 129 µM)
MIC (Staphylococcus aureus [33]): 1 µg/mL (≈ 1.01 µM)
MIC (Streptococcus pneumoniae [35]): > 128 µg/mL
MIC (Staphylococcus aureus [6]): 1 µg/mL (≈ 1.01 µM)
MIC (Haemophilus influenzae [37]): > 128 µg/mL
MIC [7]: 1 µg/mL (≈ 1.01 µM)
MIC (Staphylococcus aureus [39]): 1 µg/mL (≈ 1.01 µM)
MIC (Streptococcus [41]): 128 µg/mL (≈ 129 µM)
MIC (Streptococcus [43]): 128 µg/mL (≈ 129 µM)
SMILES: CC[C@H]1OC(=O)C[C@@H](O)[C@H](C)[C@@H](O[C@@H]2O[C@H](C)[C@@H](O[C@H]3C[C@@](C)(O)[C@@H](O)[C@H](C)O3)[C@H](N(C)C)[C@H]2O)[C@@H](CCOc2ccccc2)C[C@@H](C)C(=O)/C=C/C(C)=C/[C@@H]1CO[C@@H]1O[C@H](C)[C@@H](O)[C@@H](OC)[C@H]1OC
Concentration (Rattus norvegicus [11]): 0.2 µg/mL
Concentration (Mus musculus [18]): 1.6 µg/mL
Concentration (Mus musculus [21]): 2.3 µg/mL
Concentration (Rattus norvegicus [22]): 2 µg/mL
Concentration (Rattus norvegicus [23]): 2.6 µg/mL
Concentration (Rattus norvegicus [24]): 2.7 µg/mL
Concentration (Rattus norvegicus [26]): 0.6 µg/mL
Concentration (Mus musculus [27]): 7.4 µg/mL
Concentration (Mus musculus [30]): 4 µg/mL
Concentration (Mus musculus [32]): 7.9 µg/mL
Concentration (Mus musculus [34]): 1.2 µg/mL
Concentration (Mus musculus [36]): 6 µg/mL
Concentration (Mus musculus [38]): 2 µg/mL
ED50 (Streptococcus pyogenes [40]): > 6.3 mg/kg
Concentration (Mus musculus [42]): 3.5 µg/mL
